Values after ≈ are worked out from the molar mass of the structure shown. Active and inactive are the calls of the source. The calls are words filed in the database; no cut-off is given here.
Assays:
[1] = Solubility of compound in PBS at pH 7.4 measured after 24 hrs by HPLC/UV/DAD analysis; assay type: physicochemical
In short: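 10 mM DMSO stock diluted to 250 μM (2.5% DMSO) in 50 mM aqueous PBS pH 7.4. Standard prepared in MeCN/water 60:40. Sealed and shaken 24 h at 25 °C, PTFE-filtered and diluted 1:2 in buffer. Quantified by HPLC/UV/DAD at 254 nm against the 250 μM standard. Triplicate, averaged.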

[2] = Chemical stability of compound in PBS at pH 7.4 measured after 24 hrs by HPLC/UV/DAD analysis; assay type: physicochemical; settings: read-out: Stability
In short: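 DMSO stock (10 mM) was diluted to 250 µM (2.5% DMSO) in 50 mM PBS, pH 7.4, and kept 24 h at 25 °C with shaking. Peak area at 24 h versus T0 was measured by HPLC/UV/DAD at 254 nm, in triplicate. Stress tests used a methanol solution heated at 40 °C for 24 h, or 24 h under UV 254 nm.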

[3] = Chemical stability of compound in PBS at pH 7.4 incubated for 24 hrs under UV 254 nm stress condition by HPLC/UV/DAD analysis; assay type: physicochemical; settings: read-out: Stability
[4] = Metabolic stability in human liver microsome assessed as apparent decay constant at 5 uM in presence of NADPH incubated up to 60 mins by HPLC analysis; assay type: ADME; settings: microsomes, 1 h
In short: (§1)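 Compound in MeCN was incubated at 5 µM and 37 °C in 100 mM phosphate buffer pH 7.4 with 0.5 mg/mL human or mouse liver microsomal protein. Reactions were started with an NADPH-regenerating system (2 mM NADPH, glucose-6-phosphate, G6PDH, MgCl2) and stopped with MeCN over 0–60 min. Remaining compound was measured by HPLC-UV at 254 nm, in triplicate, with first-order decay fitting.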

[5] = Metabolic stability in human liver microsome assessed as half life at 5 uM in presence of NADPH incubated up to 60 mins by HPLC analysis; assay type: ADME; settings: liver microsomes; in short: as §1
[6] = Metabolic stability in human liver microsome assessed as intrinsic clearance at 5 uM measured per mg protein in presence of NADPH incubated up to 60 mins by HPLC analysis; assay type: ADME; settings: microsomes, 1 h; in short: as §1
[7] = Metabolic stability in mouse liver microsome assessed as half life at 5 uM in presence of NADPH incubated up to 60 mins by HPLC analysis; assay type: ADME; settings: liver microsomes; in short: as §1
[8] = Metabolic stability in mouse liver microsome assessed as intrinsic clearance at 5 uM measured per mg protein in presence of NADPH incubated up to 60 mins by HPLC analysis; assay type: ADME; settings: microsomes, 1 h
In short: (§2)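 Compound (in MeCN) at 5 μM incubated at 37 °C in 100 mM phosphate buffer pH 7.4 with 0.5 mg/mL liver microsomal protein (rat, mouse or human). CYP reactions started with NADPH-generating system (2 mM NADPH, glucose-6-phosphate, G6P dehydrogenase, MgCl2). Stopped with MeCN at intervals over 0–60 min. Remaining parent quantified by HPLC-UV at 254 nm. Ln % recovery vs time fitted to first-order decay. Triplicate incubations.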

[9] = Metabolic stability in rat liver microsome assessed as apparent decay constant at 5 uM in presence of NADPH incubated up to 60 mins by HPLC analysis; assay type: ADME; settings: liver microsomes; in short: as §2
[10] = Metabolic stability in rat liver microsome assessed as half life at 5 uM in presence of NADPH incubated up to 60 mins by HPLC analysis; assay type: ADME; settings: liver microsomes; in short: as §2
[11] = Metabolic stability in rat liver microsome assessed as intrinsic clearance at 5 uM measured per mg protein in presence of NADPH incubated up to 60 mins by HPLC analysis; assay type: ADME; settings: microsomes, 1 h; in short: as §2
[12] = test system: Danio rerio; test: In vivo inhibition of HDAC8 in zebrafish AB embryos assessed as increase in acetylation level of alpha-tubulin at 20 to 75 uM measured after 24 hrs by Western blot analysis; assay type: functional, organism-based; settings: dose 20-75 µM
[13] = Toxicity in zebrafish AB embryos at 25 to 75 uM measured after 24 hrs; settings: Danio rerio, in vivo
[14] = Toxicity in zebrafish AB embryos assessed as tolerance at 25 to 75 uM measured after 24 hrs; settings: Danio rerio, in vivo
[15] = Toxicity in zebrafish AB embryos assessed as changes in dead and live embryos at 25 to 75 uM measured after 24 hrs; settings: Danio rerio, in vivo
[16] = test system: B cell; test: Cytotoxicity against patient derived human B cells; assay type: toxicity, cell-based
[17] = Cardiotoxicity in Langendorff-perfused Wistar rat heart assessed as effect on HR at 0.01 uM by ECG analysis (reference value: 252.3 +/-10.1 bpm); assay type: toxicity, tissue-based
[18] = Cardiotoxicity in Langendorff-perfused Wistar rat heart assessed as effect on RR time at 0.01 uM by ECG analysis (reference value: 239.5+/-9.2 milliseconds); assay type: toxicity, tissue-based
[19] = Cardiotoxicity in Langendorff-perfused Wistar rat heart assessed as effect on RR time at 0.1 uM by ECG analysis (reference value: 239.5+/-9.2 milliseconds); assay type: toxicity, tissue-based
[20] = Cardiotoxicity in Langendorff-perfused Wistar rat heart assessed as effect on RR time at 1 uM by ECG analysis (reference value: 239.5+/-9.2 milliseconds); assay type: toxicity, tissue-based
[21] = Cardiotoxicity in Langendorff-perfused Wistar rat heart assessed as effect on PQ interval time at 0.01 uM by ECG analysis (reference value: 45.4+/-3.9 milliseconds); assay type: toxicity, tissue-based
[22] = Cardiotoxicity in Langendorff-perfused Wistar rat heart assessed as effect on QRS interval time at 0.01 uM by ECG analysis (reference value: 13.3+/-0.6 milliseconds); assay type: toxicity, tissue-based
[23] = Cardiotoxicity in Langendorff-perfused Wistar rat heart assessed as effect on QT interval time at 0.01 uM by ECG analysis (reference value: 66.1+/-1.1 milliseconds); assay type: toxicity, tissue-based
[24] = Cardiotoxicity in Langendorff-perfused Wistar rat heart assessed as effect on QT interval time at 1 uM by ECG analysis (reference value: 66.1+/-1.1 milliseconds); assay type: toxicity, tissue-based
[25] = Cardiotoxicity in Langendorff-perfused Wistar rat heart assessed as effect on QT interval time at 10 uM by ECG analysis (reference value: 66.1+/-1.1 milliseconds); assay type: toxicity, tissue-based
[26] = Cardiotoxicity in Langendorff-perfused Wistar rat heart assessed as effect on QTc interval time at 0.01 uM by ECG analysis (reference value: 66.4+/-1.3 milliseconds); assay type: toxicity, tissue-based
[27] = Cardiotoxicity in Langendorff-perfused Wistar rat heart assessed as effect on QTc interval time at 0.1 uM by ECG analysis (reference value: 66.4+/-1.3 milliseconds); assay type: toxicity, tissue-based
[28] = Cardiotoxicity in Langendorff-perfused Wistar rat heart assessed as effect on QTc interval time at 1 uM by ECG analysis (reference value: 66.4+/-1.3 milliseconds); assay type: toxicity, tissue-based
[29] = Cardiotoxicity in Langendorff-perfused Wistar rat heart assessed as effect on QTc interval time at 10 uM by ECG analysis (reference value: 66.4+/-1.3 milliseconds); assay type: toxicity, tissue-based

Row | SMILES | solubility at 24 h [1] [µM] | remaining at 24 h [2] [%] | remaining at 24 h [3] [%] | K [4] [min⁻¹] | half-life at 5 µM [5] [h] | CLH [6] [µL/min] | half-life at 5 µM [7] [h] | CLH [8] [µL/min] | k el at 1 h, 5 µM [9] [s⁻¹] | half-life at 5 µM [10] [h] | CLH [11] [µL/min] | Activity [12] | Activity [13] | Activity [14] | Activity [15] | other results
1 | O=C(NO)c1ccc(CNC(=O)N2CCC(N3C(=O)[C@H](c4ccccc4)[C@H]3c3ccccc3)CC2)cc1 (racemic) | 70 (≈ 34.9 µg/mL) | 73 | 100 | 0.0129 | 0.9 | 32.28 | 1.07 | 35.38 | 0.000135 | 1.43 | 8.43 | Active | Non-Toxic | Non-Toxic | Non-Toxic | –
2 | O=C(NO)c1ccc(CNC(=O)N2CCC(N3CC(c4ccccc4)(c4ccccc4)C3=O)CC2)cc1 | 10 (≈ 4.99 µg/mL) | 75 | 100 | 0.0362 | 0.317 | 90.5 | 1.12 | 33.63 | 0.000118 | 1.63 | 7.39 | Active | Non-Toxic | Non-Toxic | Non-Toxic | Activity [16]: Non-Toxic; Activity [17]: 251.2 bpm; Time [18]: 239.8 ms; Time [19]: 233.1 ms; Time [20]: 237.2 ms; Time [21]: 44.4 ms; Time [22]: 12.8 ms; Time [23]: 66.7 ms; Time [24]: 68.1 ms; Time [25]: 68.5 ms; Time [26]: 66.9 ms; Time [27]: 68.2 ms; Time [28]: 68.9 ms; Time [29]: 68.6 ms
